Data from ChEMBL document CHEMBL5705890, “Antitumor activity of an allosteric inhibitor of centromere-associated protein-E” (Proc Natl Acad Sci U S A, 2010).

Columns and labels:
Format in all cases: functional
MDA-MB-231 = assay: Anticancer activity against human MDA-MB-231 cells assessed as cell doubling measured for 72 hrs by DAPI staining based analysis
NCI-H187 = assay: Anticancer activity against human NCI-H187 cells assessed as cell doubling measured for 72 hrs by DAPI staining based analysis
SK-N-DZ = assay: Anticancer activity against human SK-N-DZ cells assessed as cell growth inhibition measured after 72 hrs by DAPI staining based analysis
ACHN = assay: Anticancer activity against human ACHN cells assessed as cell growth inhibition measured after 72 hrs by DAPI staining based analysis
In short: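 Cells were seeded and, after 24 h, DNA content was read as T0. Cells were then exposed to varying drug concentrations for a further 72 h (T72). Fixed cells were DAPI-stained and DNA content measured by automated imaging. T72 values were normalized to T0. GI50 is the concentration giving 50% growth inhibition between T0 and Ymax, obtained by curve fitting.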

SJRH30 = assay: Anticancer activity against human SJRH30 cells assessed as cell growth inhibition measured after 72 hrs by DAPI staining based analysis
RL = assay: Anticancer activity against human RL cells assessed as cell growth inhibition measured after 72 hrs by DAPI staining based analysis
HOP-62 [1] = assay: Anticancer activity against human HOP-62 cells assessed as cell doubling measured for 72 hrs by DAPI staining based analysis
SCC-15 = assay: Anticancer activity against human SCC-15 cells assessed as cell doubling measured for 72 hrs by DAPI staining based analysis
SW-620 = assay: Anticancer activity against human SW620 cells assessed as cell doubling measured for 72 hrs by DAPI staining based analysis
Raji = assay: Anticancer activity against human Raji cells assessed as cell growth inhibition measured after 72 hrs by DAPI staining based analysis
SCC-4 = assay: Anticancer activity against human SCC-4 cells assessed as cell doubling measured for 72 hrs by DAPI staining based analysis
[2] = Antitumor activity against human MV-522 cells in xenograft model assessed as difference between median time to endpoint time of treated versus control group at 125 mg/kg
SW756 [3] = assay: Anticancer activity against human SW756 cells assessed as cell doubling measured for 72 hrs by DAPI staining based analysis
DU-4475 = assay: Anticancer activity against human DU-4475 cells assessed as cell doubling measured for 72 hrs by DAPI staining based analysis
[4] = Anticancer activity against human CML-T1 cells assessed as cell doubling measured for 72 hrs by DAPI staining based analysis
SW756 [5] = assay: Anticancer activity against human SW756 cells assessed as cell growth inhibition measured after 72 hrs by DAPI staining based analysis
NCI-H460 [6] = assay: Antitumor activity against human NCI-H460 cells in xenograft model assessed as difference between median time to endpoint time of treated versus control group at 62.5 mg/kg
GCT = assay: Anticancer activity against human GCT cells assessed as cell growth inhibition measured after 72 hrs by DAPI staining based analysis
In short: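 Cells seeded, DAPI-stained DNA content of fixed cells read by imaging 24 h after seeding (T0), and again after a further 72 h exposure to a range of drug concentrations (T72). T72 values were normalized to T0. Curve fits gave the concentration producing 50% growth inhibition relative to T0 and Ymax (GI50).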

CAL-54 = assay: Anticancer activity against human CAL-54 cells assessed as cell doubling measured for 72 hrs by DAPI staining based analysis
BE(2)-C = assay: Anticancer activity against human BE2C cells assessed as cell doubling measured for 72 hrs by DAPI staining based analysis
[7] = Anticancer activity against human BM-1604 cells assessed as cell growth inhibition measured after 72 hrs by DAPI staining based analysis
In short: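 Cells were seeded, and DNA content at 24 h after seeding (T0) was read by imaging of fixed, DAPI-stained cells. Cells were then exposed to a range of drug concentrations for a further 72 h (T72) and DNA content was read again. T72 values were normalized to T0, and GI50 was taken from curve fits as the concentration giving 50% growth inhibition relative to T0 and Ymax.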

RKO = assay: Anticancer activity against human RKO cells assessed as cell growth inhibition measured after 72 hrs by DAPI staining based analysis
CWR22R = assay: Anticancer activity against human 22Rv1 cells assessed as cell doubling measured for 72 hrs by DAPI staining based analysis
SHP77 = assay: Anticancer activity against human SHP77 cells assessed as cell doubling measured for 72 hrs by DAPI staining based analysis
SCaBER = assay: Anticancer activity against human SCaBER cells assessed as cell growth inhibition measured after 72 hrs by DAPI staining based analysis
CAL-27 = assay: Anticancer activity against human CAL-27 cells assessed as cell doubling measured for 72 hrs by DAPI staining based analysis
MDA-MB-453 = assay: Anticancer activity against human MDA-MB-453 cells assessed as cell growth inhibition measured after 72 hrs by DAPI staining based analysis
NCI-H508 = assay: Anticancer activity against human NCI-H508 cells assessed as cell doubling measured for 72 hrs by DAPI staining based analysis
NCI-H358 = assay: Anticancer activity against human NCI-H358 cells assessed as cell doubling measured for 72 hrs by DAPI staining based analysis
[8] = Anticancer activity against human BM-1604 cells assessed as cell doubling measured for 72 hrs by DAPI staining based analysis
UACC-257 = assay: Anticancer activity against human UACC-257 cells assessed as cell growth inhibition measured after 72 hrs by DAPI staining based analysis
NCI-H460 [9] = assay: Antitumor activity against human NCI-H460 cells in xenograft model assessed as tumor growth delay at 125 mg/kg relative to control
CAKI-2 = assay: Anticancer activity against human CAKI-2 cells assessed as cell doubling measured for 72 hrs by DAPI staining based analysis
M14 = assay: Anticancer activity against human M14 cells assessed as cell growth inhibition measured after 72 hrs by DAPI staining based analysis
CHP-212 = assay: Anticancer activity against human CHP-212 cells assessed as cell doubling measured for 72 hrs by DAPI staining based analysis
UMUC3 = assay: Anticancer activity against human UM-UC-3 cells assessed as cell growth inhibition measured after 72 hrs by DAPI staining based analysis
HOP-62 [10] = assay: Anticancer activity against human HOP-62 cells assessed as cell growth inhibition measured after 72 hrs by DAPI staining based analysis
NCI-H157 = assay: Anticancer activity against human NCI-H157 cells assessed as cell growth inhibition measured after 72 hrs by DAPI staining based analysis
SF-295 = assay: Anticancer activity against human SF-295 cells assessed as cell doubling measured for 72 hrs by DAPI staining based analysis
HEC-1-A = assay: Anticancer activity against human HEC-1-A cells assessed as cell doubling measured for 72 hrs by DAPI staining based analysis
SK-OV-3 = assay: Antitumor activity against human SK-OV-3 cells in xenograft model assessed as difference between median time to endpoint time of treated versus control group at 62.5 mg/kg

GI50 (SK-N-DZ): 69 nM | GI50 (ACHN): 61 nM | GI50 (Raji): 41 nM | GI50 (SW756 [5]): 35 nM | GI50 (MDA-MB-453): 27 nM | GI50 (NCI-H157): 37 nM
SMILES: CC(C)Oc1ccc(C(=O)N[C@H](CNC(=O)CN(C)C)Cc2ccc(-c3cn4cccc([C@H](C)O)c4n3)cc2)cc1Cl [GSK-923295A]
Activity (MDA-MB-231): 2.32 | Activity (NCI-H187): 2.08 | GI50 (SJRH30): 26 nM | GI50 (RL): 37 nM | Activity (HOP-62 [1]): 1.82 | Activity (SCC-15): 2.38 | Activity (SW-620): 2.91 | Activity (SCC-4): 2.44 | Time [2]: 26.3 days | Activity (SW756 [3]): 2.36 | Activity (DU-4475): 2.05 | Activity [4]: 2.88 | Time (NCI-H460 [6]): 15.4 days | GI50 (GCT): 23 nM | Activity (CAL-54): 1.05 | Activity (BE(2)-C): 2.28 | GI50 [7]: 40 nM | GI50 (RKO): 53 nM | Activity (CWR22R): 2.46 | Activity (SHP77): 2.04 | GI50 (SCaBER): 54 nM | Activity (CAL-27): 2.55 | Activity (NCI-H508): 3.01 | Activity (NCI-H358): 2.07 | Activity [8]: 2.38 | GI50 (UACC-257): 32 nM | Activity (NCI-H460 [9]): 210% | Activity (CAKI-2): 1.63 | GI50 (M14): 27 nM | Activity (CHP-212): 1.39 | GI50 (UMUC3): 23 nM | GI50 (HOP-62 [10]): 20 nM | Activity (SF-295): 2.3 | Activity (HEC-1-A): 2.67 | Time (SK-OV-3): 71.6 days
